Here are results for 20 sequences from the EternaBench riboswitch data.

The data set concerns MS2 coat protein. As to the kind of experiment: apparent Kd, MS2 coat protein; higher = weaker binding; RNA-MaP array; FMN 200 µM where present. A digest of the protocol:
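Stalled E. coli RNA polymerase transcribed each design on Illumina sequencing-chip clusters. The clusters were titrated with SNAP-549-labelled MS2 coat protein, starting at 0.7 or 1.5 nM and doubling up to 3 µM, first without ligand and then with constant ligand, in 100 mM Tris-HCl pH 7.5, 80 mM KCl, 4 mM MgCl2, BSA, DTT, yeast tRNA and Tween-20. Green signal was normalised to red-channel RNA signal and to the control-cluster median Fmax. The apparent Kd is the median of filtered binding-curve fits made for each cluster.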

Where [1] appears, read: designed as: ON switch for flavin mononucleotide, no ligand.
The mark [2] stands for this setting: ligand present: flavin mononucleotide, designed as: ON switch for flavin mononucleotide.
Setting [3] is: designed as: OFF switch for flavin mononucleotide, no ligand.
The mark [4] stands for this setting: ligand present: flavin mononucleotide, designed as: OFF switch for flavin mononucleotide.

“GGAGACCUCACAGGAUAUGCUGGACUUUGUCCAGCAGAAGGGUGAACAUGAGGAUCACCCAUGUUGGUCUCCAAAAUAUUUAAU”: the “apparent Kd” value is, setting by setting: under setting [1], 882 nM; under setting [2], 108 nM.
Regarding “GGGCCGGUGGAGAAGGAGCUUGCGAAACGCAUGCUAGGAUAUCCACAUGAGGAUCACCCAUGUGGGAAUAUCUGAUUUUCACAG”, the “apparent Kd” value runs as follows: under setting [3], 3.82 nM; under setting [4], 4.76 nM.
The corresponding values for “AGUAGUUCAGGAUAUGAUGUAUGUUACAUGAGGAUCACCCAUGUAGGUCCUUGAAUUGUAUCAGAAGGGAAUAUCU” are 258 nM and 281 nM.
Regarding “AAAAGUUGGUAAGGAUAUCCCACAUUAUUCUGACCCGUGCAAGCUACAUGAGGAUCACCCAUGUGGGAGAAGGUGCGUUAAAGA”, the “apparent Kd” value under setting [3] was found to be 54.7 nM and the “apparent Kd” value under setting [4] was found to be 64.6 nM.
As to “AGUGUCAUCGAGAAGGCCUCAACAUGAGGAUCACCCAUGUUGGAAUAUGGGAGGAUAUCGAUGAUACAGCUACGUUUCGUAGCA”, the “apparent Kd” value is, setting by setting: under setting [1], 10.2 nM; under setting [2], 5.04 nM.
With “CUUUUGUGAGGAUAUUAGUAGUAAAUAAAUAAAAUUACUUCUGAGAAGGCACAUGAGGAUCACCCAUGUUCCUC”, the “apparent Kd” value runs as follows: under setting [3], 30.6 nM; under setting [4], 123 nM.
For the sequence “CCAGAUAUGUGAGGAUAUAGAGUGGAAUACACUCUAGAAGGUAUGUGAGAACAUGAGGAUCACCCAUGUCAUUGAUUAUCUGGA”, the “apparent Kd” value under setting [1] came to 24.7 nM and the “apparent Kd” value under setting [2] came out at 24.6 nM.
“ACCUCACAUGAGGAUCACCCAUGUCAGGAUAUGUACCCGAUCAAGUCAGAGAUUGGGAGCAGAAGGGACUGCGG”: the “apparent Kd” value under setting [3] is 119 nM and the “apparent Kd” value under setting [4] amounted to 34.5 nM.
“GUCAAGUGAGGAUAUGAUUGUACAGCAGACUAGCGUCUGCAUCAGAAGGCACAUGAGGAUCACCCAUGUUUGUC”: the “apparent Kd” value was determined as 20.6 nM under setting [3] and 17.1 nM under setting [4].
For “UUUUAACAUGAGGAUCACCCAUGUGAGGAUAUCGAAAUUUAUAUUUAUAUUAAUUAUACGAGAAGGCACAUUUU” the same measures were 79.2 nM and 104 nM.
For “CGUGGACUAGGAUAUUUACGAGGCUACAUGAGGAUCACCCAUGUGUUCUCGAGUACCAUGAAAGAAGGAGUAGCGA” the same measures were 12.6 nM and 14 nM.
For the sequence “UUGAAGUCAUCAGGAUAUAGUAUUAAAGACAUUUAUUUUUUCAUACAUGAGGAUCACCCAUGUCGCUAGAAGGGAUUAUAGAUU”, the “apparent Kd” value runs as follows: under setting [3], 51.8 nM; under setting [4], 49.2 nM.
For “AAGUUCUGUGAGAAGGCGCCCUUUGCGGUUGGGCGAGGAUAUCACAUGAGGAUCACCCAUGUCGGUGCAUCAGACAGCGUAUUU”, the “apparent Kd” value was 810 nM under setting [3] and 156 nM under setting [4].
The corresponding values for “GAAAACAGAGGAUAUACAAAAUUAUGACGAAAGUCAUAAAAACAUGAGGAUCACCCAUGUAGAAGGCUGAAGAA” are 29 nM and 26.9 nM.
For “AUAAAUCAUGUAGGAUAUGCGUGGCGAAGCUAUGCAGAAGGACAUGAGGAUCACCCAUGUCUAUCCGUCUGCGUACAGACGGAA”, the “apparent Kd” value was 26.2 nM under setting [3] and 216 nM under setting [4].
Consider “AAAUGCUUGUCGAUGCUCGACAUGAGGAUCACCCAUGUAUAGCAGGAUAUGCAGAACUGACUCGUGCAGAAGGGCUAUACCUAA”, for which the “apparent Kd” value under setting [3] was 23.2 nM and the “apparent Kd” value under setting [4] turned out to be 69.6 nM.
Regarding “UUCCUACAUGAGGAUCACCCAUGUGAGGAUAUGCAUCGUAUUAUUCUCGUAUGUAGUAGCAGAAGGCGCAUUGG”, the “apparent Kd” value was 25.9 nM under setting [3] and 89.6 nM under setting [4].
For “AGCUGUGGCCGAGGAUAUCUAACUUCAAUAACCGAAAUAUAAUCGGACAUGAGGAUCACCCAUGUAGAGAAGGCGGUCUCAGCA” the same measures were 15.2 nM and 20.1 nM.
The corresponding values for “AGCAUGUGAGGAUAUGUGACCCUCAUCCGAAGGACGAGGGAAUAGAAGGCACAUGAGGAUCACCCAUGUGAUGA” are 46.2 nM and 188 nM.
Consider “GCCGACCAGAAGUCGGUACGGAGGAGAAGGCGCCUCCUGGGUCCACAUGAGGAUCACCCAUGUGGCGAGGAUAUCCUCAGUUUU”, for which the “apparent Kd” value is, setting by setting: under setting [3], 16.4 nM; under setting [4], 126 nM.

The term apparent Kd denotes a dissociation constant that holds for the conditions of the assay.
